The values below come from ChEMBL document CHEMBL5120972, “Small-Molecule Inhibitors of the MLL1 CXXC Domain, an Epigenetic Reader of DNA Methylation” (ACS Med Chem Lett, 2022).

For experiment [1], the target named is Methylcytosine dioxygenase TET3 (Homo sapiens, UniProt O43151). The experiment can be described thus: Inhibition of GST-tagged human TET3 ([…] residues) expressed in Escherichia coli BL21 cell incubated for 30 mins by fluorescence polarization assay. An outline of the steps: (§1)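 Competition fluorescence polarization assay. CXXC domain protein is held at 2× its own KD. All domains are expressed and purified by the same method. Standard deviations come from three separate measurements.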

Experiment [2] has as its target Methylcytosine dioxygenase TET1 (Homo sapiens, UniProt Q8NFU7). The experiment in a line: Inhibition of GST-tagged human TET1 (583 to 633 residues) expressed in Escherichia coli BL21 cells incubated for 30 mins by fluorescence polarization assay. An outline of the steps: as §1
(In general: Fluorescence polarisation rises when a labelled molecule tumbles more slowly, as on binding a larger partner.)

In experiment [3] the target is T1, CXXC-type zinc finger protein 4 (Homo sapiens, UniProt Q9H2H0).
T1 sequence (Q9H2H0 whole entry): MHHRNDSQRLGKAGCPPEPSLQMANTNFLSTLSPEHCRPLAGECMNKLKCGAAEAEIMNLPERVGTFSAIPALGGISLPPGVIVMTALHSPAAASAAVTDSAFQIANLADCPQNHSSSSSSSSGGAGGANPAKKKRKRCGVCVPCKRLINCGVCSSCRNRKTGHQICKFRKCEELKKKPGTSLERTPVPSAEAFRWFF
The experiment can be described thus: Inhibition of GST-tagged human IDAX (130 to 181 residues) expressed in Escherichia coli BL21 cells incubated for 30 mins by fluorescence polarization assay. An outline of the steps: as §1

The target of experiment [4] is T2, F-box/LRR-repeat protein 19 (Homo sapiens, UniProt Q6PCT2).
T2 sequence (Q6PCT2 whole entry): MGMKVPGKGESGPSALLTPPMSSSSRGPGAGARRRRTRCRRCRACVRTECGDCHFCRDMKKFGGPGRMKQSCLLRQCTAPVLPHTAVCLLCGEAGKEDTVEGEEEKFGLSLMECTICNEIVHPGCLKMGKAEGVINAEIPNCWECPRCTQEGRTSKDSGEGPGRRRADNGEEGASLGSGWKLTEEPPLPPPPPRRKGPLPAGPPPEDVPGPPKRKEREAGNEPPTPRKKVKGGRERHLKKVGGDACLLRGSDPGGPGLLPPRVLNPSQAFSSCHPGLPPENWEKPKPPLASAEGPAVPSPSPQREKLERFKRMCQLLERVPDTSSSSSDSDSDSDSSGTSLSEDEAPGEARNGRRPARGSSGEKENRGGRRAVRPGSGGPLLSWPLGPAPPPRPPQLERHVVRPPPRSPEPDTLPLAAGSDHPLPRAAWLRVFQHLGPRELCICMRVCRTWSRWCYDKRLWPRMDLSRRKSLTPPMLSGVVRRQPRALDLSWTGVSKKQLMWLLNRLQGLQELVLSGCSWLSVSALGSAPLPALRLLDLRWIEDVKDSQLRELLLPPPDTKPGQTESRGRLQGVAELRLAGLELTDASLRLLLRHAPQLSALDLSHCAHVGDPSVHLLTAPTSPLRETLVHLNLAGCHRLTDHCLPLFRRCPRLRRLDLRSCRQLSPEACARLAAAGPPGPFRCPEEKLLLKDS
The experiment can be described thus: Inhibition of GST-tagged human FBXL19 (31 to 86 residues) expressed in Escherichia coli BL21 cells incubated for 30 mins by fluorescence polarization assay. An outline of the steps: as §1

Experiment [5] in a line: Inhibition of GST-tagged human MLL1 Cys1188Ala mutant (1147 to 1203 residues) expressed in Escherichia coli BL21 cells incubated for 30 mins by fluorescence polarization assay.
Experiment [6] addresses T3, Lysine-specific demethylase 2B (Homo sapiens, UniProt Q8NHM5).
T3 sequence (Q8NHM5 whole entry): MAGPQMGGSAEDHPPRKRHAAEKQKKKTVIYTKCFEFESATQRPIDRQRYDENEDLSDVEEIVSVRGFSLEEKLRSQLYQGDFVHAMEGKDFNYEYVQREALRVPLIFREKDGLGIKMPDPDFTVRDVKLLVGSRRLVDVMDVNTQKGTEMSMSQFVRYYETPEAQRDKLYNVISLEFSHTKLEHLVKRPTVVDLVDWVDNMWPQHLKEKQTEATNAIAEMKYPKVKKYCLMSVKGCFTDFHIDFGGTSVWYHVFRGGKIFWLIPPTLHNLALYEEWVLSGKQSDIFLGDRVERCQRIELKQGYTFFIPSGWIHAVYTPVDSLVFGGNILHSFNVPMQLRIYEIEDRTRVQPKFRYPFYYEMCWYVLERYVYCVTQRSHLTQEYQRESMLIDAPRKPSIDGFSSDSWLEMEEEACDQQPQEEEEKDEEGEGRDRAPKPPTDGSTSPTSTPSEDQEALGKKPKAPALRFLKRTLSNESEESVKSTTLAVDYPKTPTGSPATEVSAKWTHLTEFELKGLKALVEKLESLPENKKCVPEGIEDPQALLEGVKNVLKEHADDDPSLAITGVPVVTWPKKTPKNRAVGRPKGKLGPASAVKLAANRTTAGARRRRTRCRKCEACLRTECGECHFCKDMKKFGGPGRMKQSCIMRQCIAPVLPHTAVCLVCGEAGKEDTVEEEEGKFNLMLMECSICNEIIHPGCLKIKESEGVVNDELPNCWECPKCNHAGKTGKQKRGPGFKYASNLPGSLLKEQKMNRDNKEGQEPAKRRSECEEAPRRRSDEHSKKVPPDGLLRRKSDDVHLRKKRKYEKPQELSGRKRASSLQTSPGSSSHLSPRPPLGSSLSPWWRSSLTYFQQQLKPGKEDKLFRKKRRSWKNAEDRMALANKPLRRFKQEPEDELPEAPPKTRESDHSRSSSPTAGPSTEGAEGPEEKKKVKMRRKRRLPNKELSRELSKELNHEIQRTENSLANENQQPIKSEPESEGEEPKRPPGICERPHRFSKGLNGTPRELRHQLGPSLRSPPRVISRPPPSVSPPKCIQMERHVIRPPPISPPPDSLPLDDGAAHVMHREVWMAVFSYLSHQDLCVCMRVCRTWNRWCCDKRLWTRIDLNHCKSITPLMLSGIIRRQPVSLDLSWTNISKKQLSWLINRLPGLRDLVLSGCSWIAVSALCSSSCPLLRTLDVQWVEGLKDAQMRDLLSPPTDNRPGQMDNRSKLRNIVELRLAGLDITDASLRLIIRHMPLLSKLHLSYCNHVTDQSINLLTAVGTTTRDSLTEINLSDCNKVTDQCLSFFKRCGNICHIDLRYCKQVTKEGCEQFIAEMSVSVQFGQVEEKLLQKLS
The experiment in a line: Inhibition of GST-tagged human KDM2B (604 to 660 residues) expressed in Escherichia coli BL21 cells incubated for 30 mins by fluorescence polarization assay. An outline of the steps: as §1

Experiment [7] deals with Histone-lysine N-methyltransferase 2A (Homo sapiens, UniProt Q03164). The experiment can be described thus: Inhibition of GST-tagged human MLL1 (1147 to 1203 residues) expressed in Escherichia coli BL21 cells incubated for 30 mins by fluorescence polarization assay. In a few lines: as §1

Methylcytosine dioxygenase TET1, sequence (Q8NFU7 whole entry, the tested form may be a part): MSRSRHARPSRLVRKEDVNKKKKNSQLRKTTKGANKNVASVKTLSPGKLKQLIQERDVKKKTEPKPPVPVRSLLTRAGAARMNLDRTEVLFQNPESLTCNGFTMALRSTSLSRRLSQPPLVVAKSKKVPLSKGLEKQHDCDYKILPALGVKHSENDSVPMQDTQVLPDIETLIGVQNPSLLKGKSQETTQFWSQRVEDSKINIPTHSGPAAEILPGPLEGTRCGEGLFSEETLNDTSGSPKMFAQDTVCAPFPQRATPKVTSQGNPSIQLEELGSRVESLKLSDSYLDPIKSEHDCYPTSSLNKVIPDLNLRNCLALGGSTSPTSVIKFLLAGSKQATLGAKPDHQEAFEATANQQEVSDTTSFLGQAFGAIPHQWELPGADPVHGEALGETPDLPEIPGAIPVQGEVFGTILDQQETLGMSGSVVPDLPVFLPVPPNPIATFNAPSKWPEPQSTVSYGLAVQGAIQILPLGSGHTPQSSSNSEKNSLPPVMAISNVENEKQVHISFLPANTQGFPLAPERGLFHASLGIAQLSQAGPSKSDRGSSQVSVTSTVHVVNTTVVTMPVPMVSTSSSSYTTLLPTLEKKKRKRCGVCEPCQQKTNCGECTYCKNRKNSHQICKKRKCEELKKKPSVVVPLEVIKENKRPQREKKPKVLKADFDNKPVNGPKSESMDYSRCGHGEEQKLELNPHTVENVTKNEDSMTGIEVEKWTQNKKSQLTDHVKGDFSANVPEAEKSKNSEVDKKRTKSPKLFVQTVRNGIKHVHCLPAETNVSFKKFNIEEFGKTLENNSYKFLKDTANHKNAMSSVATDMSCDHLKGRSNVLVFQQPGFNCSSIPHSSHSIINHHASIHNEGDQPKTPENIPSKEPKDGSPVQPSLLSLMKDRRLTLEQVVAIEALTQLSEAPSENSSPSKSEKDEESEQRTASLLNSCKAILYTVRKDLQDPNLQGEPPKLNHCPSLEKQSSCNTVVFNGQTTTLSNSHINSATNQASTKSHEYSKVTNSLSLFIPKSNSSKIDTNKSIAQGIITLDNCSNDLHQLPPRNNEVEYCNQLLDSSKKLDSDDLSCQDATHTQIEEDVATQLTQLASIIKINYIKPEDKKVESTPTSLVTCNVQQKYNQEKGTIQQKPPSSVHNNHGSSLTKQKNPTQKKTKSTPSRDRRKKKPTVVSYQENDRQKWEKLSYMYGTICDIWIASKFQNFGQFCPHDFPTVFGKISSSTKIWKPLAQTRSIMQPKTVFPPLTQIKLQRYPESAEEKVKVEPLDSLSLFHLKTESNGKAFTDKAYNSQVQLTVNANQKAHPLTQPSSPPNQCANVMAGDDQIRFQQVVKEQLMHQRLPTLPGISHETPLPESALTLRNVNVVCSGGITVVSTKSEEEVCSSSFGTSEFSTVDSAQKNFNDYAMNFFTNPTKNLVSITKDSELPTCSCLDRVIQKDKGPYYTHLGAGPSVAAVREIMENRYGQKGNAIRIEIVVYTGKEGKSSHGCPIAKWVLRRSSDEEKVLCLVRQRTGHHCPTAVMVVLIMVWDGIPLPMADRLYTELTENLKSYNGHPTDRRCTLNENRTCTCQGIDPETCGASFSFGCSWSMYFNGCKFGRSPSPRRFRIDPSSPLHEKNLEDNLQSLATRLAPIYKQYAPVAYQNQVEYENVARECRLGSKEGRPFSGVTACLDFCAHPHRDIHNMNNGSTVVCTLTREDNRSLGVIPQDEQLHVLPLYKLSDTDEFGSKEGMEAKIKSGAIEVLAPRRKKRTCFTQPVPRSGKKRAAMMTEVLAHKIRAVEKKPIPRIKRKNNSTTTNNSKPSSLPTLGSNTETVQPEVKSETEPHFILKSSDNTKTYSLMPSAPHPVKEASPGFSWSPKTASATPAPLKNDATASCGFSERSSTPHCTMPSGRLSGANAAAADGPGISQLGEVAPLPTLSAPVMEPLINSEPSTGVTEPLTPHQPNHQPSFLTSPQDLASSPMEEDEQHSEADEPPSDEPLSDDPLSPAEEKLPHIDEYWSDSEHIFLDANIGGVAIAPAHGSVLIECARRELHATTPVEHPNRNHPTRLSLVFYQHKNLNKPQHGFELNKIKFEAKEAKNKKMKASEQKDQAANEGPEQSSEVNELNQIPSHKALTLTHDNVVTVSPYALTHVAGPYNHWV
Methylcytosine dioxygenase TET3, sequence (O43151 whole entry, the tested form may be a part): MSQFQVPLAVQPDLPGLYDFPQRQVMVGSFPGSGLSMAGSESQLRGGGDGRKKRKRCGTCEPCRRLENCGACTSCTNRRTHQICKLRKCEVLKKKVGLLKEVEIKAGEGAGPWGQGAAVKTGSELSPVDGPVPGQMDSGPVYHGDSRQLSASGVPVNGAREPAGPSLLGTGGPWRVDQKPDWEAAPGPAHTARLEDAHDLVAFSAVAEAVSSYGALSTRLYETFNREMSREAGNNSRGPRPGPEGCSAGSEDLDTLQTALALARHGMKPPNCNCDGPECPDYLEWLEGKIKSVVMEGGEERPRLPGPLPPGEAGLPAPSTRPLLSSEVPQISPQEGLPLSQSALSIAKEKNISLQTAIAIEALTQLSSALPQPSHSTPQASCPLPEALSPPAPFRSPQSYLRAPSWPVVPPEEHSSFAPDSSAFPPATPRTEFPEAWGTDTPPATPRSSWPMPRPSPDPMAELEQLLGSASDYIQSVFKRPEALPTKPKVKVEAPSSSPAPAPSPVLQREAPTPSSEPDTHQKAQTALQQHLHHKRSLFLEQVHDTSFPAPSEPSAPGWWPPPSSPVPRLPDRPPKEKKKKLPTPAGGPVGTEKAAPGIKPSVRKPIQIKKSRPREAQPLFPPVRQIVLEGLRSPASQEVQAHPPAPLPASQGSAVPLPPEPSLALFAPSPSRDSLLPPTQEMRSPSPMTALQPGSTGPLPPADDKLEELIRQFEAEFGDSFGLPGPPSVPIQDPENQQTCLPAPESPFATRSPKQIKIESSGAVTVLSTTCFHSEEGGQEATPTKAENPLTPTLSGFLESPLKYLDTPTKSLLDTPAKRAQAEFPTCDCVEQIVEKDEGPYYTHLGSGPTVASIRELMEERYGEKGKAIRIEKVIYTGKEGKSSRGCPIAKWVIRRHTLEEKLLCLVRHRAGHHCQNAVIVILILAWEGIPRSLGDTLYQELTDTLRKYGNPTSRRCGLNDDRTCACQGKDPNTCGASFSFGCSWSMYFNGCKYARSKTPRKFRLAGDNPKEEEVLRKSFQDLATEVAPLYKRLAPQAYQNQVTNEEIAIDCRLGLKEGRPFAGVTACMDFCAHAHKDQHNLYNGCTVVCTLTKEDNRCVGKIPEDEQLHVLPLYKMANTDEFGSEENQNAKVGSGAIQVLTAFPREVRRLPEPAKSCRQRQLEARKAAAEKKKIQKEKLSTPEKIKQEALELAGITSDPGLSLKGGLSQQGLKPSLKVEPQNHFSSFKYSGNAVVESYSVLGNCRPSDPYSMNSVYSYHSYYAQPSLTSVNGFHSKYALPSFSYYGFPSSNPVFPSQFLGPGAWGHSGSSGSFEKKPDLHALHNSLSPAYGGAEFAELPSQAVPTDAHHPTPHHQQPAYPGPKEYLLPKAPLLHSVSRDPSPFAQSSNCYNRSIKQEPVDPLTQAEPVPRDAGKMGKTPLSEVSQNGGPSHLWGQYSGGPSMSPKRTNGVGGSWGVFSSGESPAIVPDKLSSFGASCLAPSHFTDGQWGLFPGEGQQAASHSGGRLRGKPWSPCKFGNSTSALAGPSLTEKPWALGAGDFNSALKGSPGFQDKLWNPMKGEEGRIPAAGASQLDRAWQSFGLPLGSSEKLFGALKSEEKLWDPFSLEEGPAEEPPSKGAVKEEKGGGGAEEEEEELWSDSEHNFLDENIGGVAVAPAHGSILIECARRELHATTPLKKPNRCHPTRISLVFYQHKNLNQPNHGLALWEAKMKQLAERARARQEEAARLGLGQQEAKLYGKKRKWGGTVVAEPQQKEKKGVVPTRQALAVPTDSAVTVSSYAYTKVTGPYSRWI

As usually defined, the IC50 is the concentration that gives 50% inhibition. A higher IC50 goes with lower potency. As to `C=CC(=O)N1CCC(C(=O)NS(=O)(=O)c2ccccc2)(c2ccccc2)CC1`, the IC50 amounted to 33 µM in experiment [1]; 107 µM in experiment [2]; 23 µM in experiment [3]; 21.7 µM in experiment [4]; 52 µM in experiment [5]; 35 µM in experiment [6]. The same compound showed an IC50 in experiment [7] of 46 µM.
For the compound `C=CC(=O)N1CCC(C(=O)O)(c2ccc(OCC)cc2)CC1`, the IC50 in experiment [1] was determined as 5.8 µM; in experiment [2] it was 6.3 µM; in experiment [3], 1.2 µM; in experiment [4], 2.4 µM; in experiment [5], 15.4 µM; in experiment [6], 3.6 µM. This compound showed an IC50 in experiment [7] of 3.3 µM.
With `C=CC(=O)N1CCC(C(=O)O)(c2ccccc2)CC1`, the IC50 in experiment [1] amounted to 5.1 µM; in experiment [2] it was 11.3 µM; in experiment [3] it was 4 µM; in experiment [4], 1.8 µM; in experiment [5] it was 3.6 µM; in experiment [6], 6.4 µM. Further, the IC50 in experiment [7] is 7.1 µM.
Take `C=CC(=O)N1CCC(c2ccc(OCC)cc2)(c2nnn[nH]2)CC1`: the IC50 in experiment [1] came to 21 µM; in experiment [2], 24 µM; in experiment [3], 8.9 µM; in experiment [4], 10.9 µM; in experiment [5], 104 µM; in experiment [6] it was 30 µM. This compound also registered an IC50 in experiment [7] of 22 µM.
Regarding `C=CC(=O)N1CCC(c2ccccc2)(c2nnn[nH]2)CC1`, the IC50 in experiment [1] was 5.5 µM; in experiment [2] it was 11 µM; in experiment [3], 2.4 µM; in experiment [4] it was 3.1 µM; in experiment [5], 20 µM; in experiment [6] it was 8.3 µM. The same compound returned an IC50 in experiment [7] of 4.9 µM.
In the case of `C=CC(=O)N1CCC(c2cccc(OCC)c2)(c2nnn[nH]2)CC1`, the IC50 in experiment [1] was 7 µM; in experiment [2], 10.7 µM; in experiment [3], 2.2 µM; in experiment [4], 2.6 µM; in experiment [5] it was 43 µM; in experiment [6], 9.4 µM. In addition, the IC50 in experiment [7] was determined as 7.7 µM.
Turning to `C=CC(=O)N1CCC(C(=O)O)(c2ccc(OC)cc2)CC1`, the IC50 was determined as 30 µM in experiment [1]; 81 µM in experiment [2]; 35 µM in experiment [3]; 17 µM in experiment [4]; 51 µM in experiment [5]; 53 µM in experiment [6]. For the same compound, the IC50 in experiment [7] amounted to 43 µM.
With `C=CC(=O)N1CCC(c2ccc(OC)cc2)(c2nnn[nH]2)CC1`, the IC50 in experiment [1] stood at 15.5 µM; in experiment [2], 31 µM; in experiment [3], 8.3 µM; in experiment [4] it was 8.9 µM; in experiment [5] it was 59 µM; in experiment [6] it was 32 µM. The IC50 in experiment [7] came to 15 µM.
As to `C=CC(=O)N1CCC(C(=O)O)(c2ccc(Cl)cc2)CC1`, the IC50 came to 48 µM in experiment [1]; 166 µM in experiment [2]; 33 µM in experiment [3]; 31 µM in experiment [4]; 108 µM in experiment [5]; 53 µM in experiment [6]. For the same compound, the IC50 in experiment [7] stood at 41 µM.
